Laboratory results published in ChEMBL document CHEMBL4665831, “Ultrapotent Inhibitor of Clostridioides difficile Growth, Which Suppresses Recurrence In Vivo” (J Med Chem, 2020).

Experiments:
Escherichia coli = assay: Antimicrobial activity against Escherichia coli JW55031 harboring TolC mutant assessed as reduction in microbial growth after 48 hrs by CLSI based broth microdilution method; format: functional
Procedure, shortened: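 CLSI broth microdilution: strains were grown aerobically overnight on tryptone soy agar at 37°C. A 0.5 McFarland suspension was diluted to ~5 × 10^5 CFU/mL in cation-adjusted Mueller-Hinton broth (E. coli) or tryptone soy broth (enterococci), and agents were serially diluted.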

Clostridioides difficile [1] = assay: Potency index, ratio of vancomycin MIC to test compound MIC for antibacterial activity against Clostridioides difficile NR-32895 P19; format: functional
[2] = Selectivity ratio of cytotoxicity against human Caco-2 cells to MIC for antibacterial against clostridioides difficile ATCC BAA 1801; format: toxicity, cell-based
Lactobacillus crispatus [3] = assay: Antibacterial activity against Lactobacillus crispatus HM-103 assessed as reduction in microbial growth after 48 hrs by broth microdilution method
Procedure, shortened: (§1)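 Gut commensal MICs by broth microdilution: a 0.5 McFarland suspension was diluted to ~5 × 10^5 CFU/mL in BHIS broth (Bacteroides) or MRS broth (Lactobacillus). Agents were serially diluted and incubated 48 h at 37°C. MIC was read by visual inspection of growth.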

Lactobacillus crispatus [4] = assay: Antibacterial activity against Lactobacillus crispatus HM-371 assessed as reduction in microbial growth after 48 hrs by broth microdilution method; procedure, shortened: as §1
Bacteroides fragilis = assay: Antibacterial activity against Bacteroides fragilis HM-711 assessed as reduction in microbial growth after 48 hrs by broth microdilution method; format: organism-based; procedure, shortened: as §1
Phocaeicola dorei = assay: Antibacterial activity against Bacteroides dorei HM-719 assessed as reduction in microbial growth after 48 hrs by broth microdilution method; format: organism-based; procedure, shortened: as §1
Clostridioides difficile [5] = assay: Antimicrobial activity against Clostridioides difficile ATCC 43255 assessed as drug resistance by measuring frequency of mutation at 20 times of MIC after 48 hrs; format: functional
[6] = Selectivity ratio of MIC for antibacterial activity against Bacteroides fragilis HM-709 to antibacterial activity against Clostridioides difficile NR-32883 P2; format: ADME
[7] = Selectivity ratio of MIC for antibacterial activity against Bacteroides fragilis HM-709 to antibacterial activity against Clostridioides difficile NR-32891 P13; format: ADME
[8] = Selectivity ratio of MIC for antibacterial activity against Bacteroides fragilis HM-709 to antibacterial activity against Clostridioides difficile NR-32895 P19; format: ADME
[9] = Selectivity ratio of MIC for antibacterial activity against Bacteroides dorei HM-719 to antibacterial activity against Clostridioides difficile NR-32883 P2; format: ADME
[10] = Selectivity ratio of MIC for antibacterial activity against Bacteroides dorei HM-719 to antibacterial activity against Clostridioides difficile NR-32891 P13; format: ADME
[11] = Selectivity ratio of MIC for antibacterial activity against Bacteroides dorei HM-719 to antibacterial activity against Clostridioides difficile NR-32904 P30; format: ADME

O=C(Nc1nnc(-c2cc(Cl)cc(Cl)c2)o1)c1ccc(SC(F)(F)F)cc1
MIC (Escherichia coli): 9.2 µM
Ratio (Clostridioides difficile [1]): 2.5
Selectivity ratio [2]: > 9000
MIC (Lactobacillus crispatus [3]): 36.8 µM
MIC (Lactobacillus crispatus [4]): 36.8 µM
MIC (Bacteroides fragilis): 4.6 µM
MIC (Phocaeicola dorei): 4.6 µM
Activity (Clostridioides difficile [5]): <1.1 10^-9No_unit
Selectivity ratio [6]: 100
Selectivity ratio [7]: 100
Selectivity ratio [8]: 100
Selectivity ratio [9]: 100
Selectivity ratio [10]: 100
Selectivity ratio [11]: 100
